Screening results (PubChem BioAssay)
PABP FP inh: PABP-poly(A) binding inhibition. hit rate 1% among 290,000. calls only at 35 µM. PABP-poly(A) RNA binding, fluorescence polarization;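 further: calls also rest on retests at 20 µM and on dose response follow-up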
Target sequence (P11940 whole entry, looked up): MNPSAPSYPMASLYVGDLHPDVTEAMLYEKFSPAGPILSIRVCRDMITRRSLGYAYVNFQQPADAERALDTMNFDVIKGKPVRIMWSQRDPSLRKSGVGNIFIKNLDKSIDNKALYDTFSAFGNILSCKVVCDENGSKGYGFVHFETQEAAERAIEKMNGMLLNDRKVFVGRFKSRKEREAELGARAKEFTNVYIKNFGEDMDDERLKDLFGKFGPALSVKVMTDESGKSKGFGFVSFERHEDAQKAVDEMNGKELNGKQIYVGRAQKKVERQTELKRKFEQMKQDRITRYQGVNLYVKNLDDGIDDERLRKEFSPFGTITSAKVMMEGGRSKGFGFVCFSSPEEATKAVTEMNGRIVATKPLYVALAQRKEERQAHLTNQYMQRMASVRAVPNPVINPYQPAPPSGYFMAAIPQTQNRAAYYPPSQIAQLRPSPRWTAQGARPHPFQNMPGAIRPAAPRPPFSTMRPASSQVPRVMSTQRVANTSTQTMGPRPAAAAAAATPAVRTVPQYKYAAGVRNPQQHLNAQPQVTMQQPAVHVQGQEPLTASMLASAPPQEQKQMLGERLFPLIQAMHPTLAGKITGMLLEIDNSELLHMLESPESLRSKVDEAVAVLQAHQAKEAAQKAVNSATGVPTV
eIF4H inh: inhibitors of RNA binding by human eIF4H | hit rate 0.94% among 290,000 | inhibition, % at 35 µM | Q15056 | AID 2012 | eIF4H fluorescence polarization binding assay;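 further: calls also rest on retests at 20 µM and on dose response follow-up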
MT1-MMP act inh: blocks activation of human MT1-MMP. P50281. HT1080 RFP-PRO-GFP cells, GFP/RFP ratio fluorescence, overnight; percent of plate control window, DMSO zero. GFP/RFP ratio change, % at 20 µM. hit rate 0.061% among 360,000. AID 651647;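 active means GFP/RFP ratio change of at least 30% with cell ATP level not reduced by more than half and red fluorescence within 50% of control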
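system = RFP-PRO-GFP reporter HT1080 cells | dosing = 20 µM single dose, 1% DMSO | timing = overnight cell settling, then overnight compound exposure, 37 °C, 5% CO2 | read-out basis = GFP/RFP fluorescence ratio | controls = DMSO and RFP-L50D-GFP cell wells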
SKN-1 block: inhibitors of C. elegans SKN-1; C. elegans VP596 Pgst-4::GFP/RFP ratio, acrylamide-induced, 24 h; inhibition, % at 21.8 µM; hit rate 0.49% among 360,000;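 active means interference check ratio from 0.5 to 1.5 plus GFP to RFP signal ratio inhibition reaching or exceeding a fixed threshold, cut at about 30% in these data, passing the limit was not always enough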
PABP1 MLLE inh: inhibitors of microRNA-mediated deadenylation, human PABP1 MLLE binding; P11940; hit rate 0.36% among 360,000; AID 588489; inhibition, % at 20 µM; GST-MLLE / FITC-PAM2 fluorescence polarization; in the data active means inhibition above about 35%, passing the limit was not always enough
Each line names hits and unclear results; the compound was inactive in the other large screens; ! = a repeat was not active. A selection: hits, their analogues and other compounds. The true share with any hit is near 1.8%. Unless noted, how the calls were made is not given here.

CC(C)n1nc(C(=O)Oc2cc(Cl)ccc2Cl)c2ccccc2c1=O	none
COc1ccc(NC(=O)c2nn(C34CC5CC(CC(C5)C3)C4)cc2[N+](=O)[O-])cc1	PABP FP inh active, eIF4H inh 12
CC(C)OC(=O)CSc1nnnn1-c1ccc2c(c1)OCCO2	SKN-1 block 45
FC(F)(F)c1nc2ccccc2nc1N/N=C\c1ccccc1	SKN-1 block 37
Cc1nn(C)c(C)c1S(=O)(=O)N(CC(=O)NCCCN1CCC(C)CC1)c1ccc(C(C)C)cc1	none (no result: PABP FP inh, eIF4H inh)
CC(C)N(C(=O)[C@H]1C[C@H](CC(=O)NCCN2CCOCC2)C(=O)N2CCc3c([nH]c4ccc(Cl)cc34)[C@]12C)C(C)C	none (no result: PABP FP inh, eIF4H inh)
O=C(NC(=S)Nc1cccc(F)c1)c1cccc([N+](=O)[O-])c1	none
O=C(COC(=O)CNC(=O)c1ccccc1F)NC1CC1	none (no result: PABP FP inh, eIF4H inh)
COc1ccc(/C=N/NC(=O)c2ccc(COc3ccccc3Cl)o2)cc1	SKN-1 block 38
CC(C)(C)c1cc(C(=O)N/N=C/c2ccco2)n[nH]1	none
O=C(CSc1ccc(Cl)cc1)c1ccco1	PABP FP inh active, eIF4H inh 87.4
COc1ccc(/C=N/NC(=O)c2ccc(COc3ccccc3Cl)o2)c(OC)c1C	none
Cc1cccn2c(=O)c3cc(C#N)c(=NC(=O)c4ccncc4)n(CCCOC(C)C)c3nc12	PABP FP inh active, eIF4H inh 75.2
CC1(OC(=O)CCc2ccccc2)C(=O)C=C2C=C(c3ccsc3)OC=C2C1=O (stereo unspecified)	PABP FP inh active, eIF4H inh 69.9 (no result: MT1-MMP act inh, SKN-1 block, PABP1 MLLE inh)
O=C(N/N=C/c1cccnc1)c1cccc(S(=O)(=O)Nc2cccc(Cl)c2)c1	none
CN1CCN(C2=C(Cl)C(=O)N(Cc3ccccc3)C2=O)CC1	PABP FP inh active, eIF4H inh 89.0
O=C1c2ccccc2CC1Sc1nnc(-c2ccncc2)o1 (stereo unspecified)	PABP FP inh active, eIF4H inh 4.2
O=C(NCc1ccccc1)Nc1nnc([C@@H]2C[C@H](O)[C@@H](CO)O2)s1	none (no result: PABP FP inh, eIF4H inh)
Cc1cc(C)cc(OCC(=O)NNC(=S)NC(=O)C2CC2)c1	none
COc1ccc(-c2c[n+]3c(n2-c2ccc(C)cc2)CCCCC3)cc1	none
CC(C(=O)Nc1ccc(C(=O)O)c(O)c1)N1C(=O)/C(=C\c2ccco2)SC1=S (stereo unspecified)	PABP FP inh active, eIF4H inh 100.1
Fc1ccc(Br)cc1C1C=C(c2cccnc2)Nc2ncnn21 (stereo unspecified)	PABP1 MLLE inh 48
Cc1c(C(=O)NC(=S)Nc2ccc3c4c(cccc24)CC3)cccc1[N+](=O)[O-]	PABP1 MLLE inh 42
O=C(Nc1ccc(C(=O)N2CCOCC2)cc1)c1ccc([N+](=O)[O-])cc1	none
CC(C)NC(=O)C1CCN(Cc2cccc(Oc3ccccc3)c2)CC1	PABP FP inh active, eIF4H inh 90
c1ccc2sc(-c3ccncc3)nc2c1	SKN-1 block 38.6
COc1ccc(N2Cc3cccc(C(=O)O)c3C2=O)cc1	PABP FP inh active, eIF4H inh 93.3
CC(OC(=O)Cn1cnc2c1c(=O)n(C)c(=O)n2C)C(=O)NC1(C#N)CCCCC1 (stereo unspecified)	none (no result: PABP FP inh, eIF4H inh)
CN1CCN(c2c(F)cc3c(=O)c(C(=O)O)cn4c3c2SCC4)CC1	PABP FP inh active!, eIF4H inh 97!
COc1cccc(-c2nc(-c3ccccc3)no2)c1	none
O=C(NCC1CC1(Cl)Cl)Nc1ccc(Cl)c(Cl)c1 (stereo unspecified)	SKN-1 block 56.2
Cc1cc(=O)n2nc(-c3ccccc3)sc2n1	PABP FP inh active, eIF4H inh 56
COc1ccc(-c2ccc(CN3C(C(C)C)C(=O)N(Cc4cn(CCC5OCCO5)nn4)CCS3(=O)=O)cc2)cc1 (stereo unspecified)	none (no result: PABP FP inh, eIF4H inh)
CCc1nc2cc(NC(=O)C3(C)CCCN(C(C)C)C3)ccc2o1 (stereo unspecified)	none (no result: PABP FP inh, eIF4H inh)
CCC(C(=O)Nc1cccc(S(=O)(=O)N(C)c2ccccc2)c1)c1ccccc1 (stereo unspecified)	SKN-1 block 40 (no result: PABP FP inh, eIF4H inh)
N#Cc1c(NC(=O)c2ccncc2)sc2c1CCC2	PABP FP inh active, eIF4H inh 51
O=C1CC(Sc2nnc(-c3ccccc3)o2)C(=O)N1c1ccccc1 (stereo unspecified)	none
O=C1NC[C@@H](CCCCN2CCN(CCc3ccccc3)C(=O)C2=O)N(CC2CCCCC2)C1=O	none (no result: PABP FP inh, eIF4H inh, PABP1 MLLE inh)
NS(=O)(=O)c1cc(C(=O)NC2CCSc3ccccc32)ccc1Cl (stereo unspecified)	PABP FP inh active, eIF4H inh 106
O=C(NNS(=O)(=O)c1ccc([N+](=O)[O-])cc1)C(=O)Nc1cccc(C(=O)O)c1	eIF4H inh 60
O=C(C[C@H]1CC[C@@H]2[C@H](COC[C@@H](O)CN2Cc2cccc(F)c2)O1)NCC1CCCCC1	none (no result: PABP FP inh, eIF4H inh, PABP1 MLLE inh)
CCOc1ccccc1OCCC(=O)OCC(=O)c1ccc[nH]1	PABP FP inh active, eIF4H inh 59
Brc1ccc(CSc2nnc(-c3cccnc3)o2)cc1	SKN-1 block 43
Nc1c(C(=O)Nc2ccc(F)cc2)sc2nc(-c3ccco3)ccc12	PABP FP inh active, eIF4H inh 99, SKN-1 block 45
COc1ccc(OCCN(C)C(=O)c2cccc(S(=O)(=O)N(C)c3ccccc3)c2)cc1	SKN-1 block 37 (no result: PABP FP inh, eIF4H inh)
CC1(C(=O)Nc2cccc(OC(F)(F)F)c2)Cc2c(-c3ccc4c(c3)OCO4)ccnc2O1 (stereo unspecified)	none (no result: PABP FP inh, eIF4H inh)
Cc1ccc(S(=O)(=O)CCC(=O)Nc2cccc(S(=O)(=O)N3CCCCCC3)c2)cc1	none (no result: PABP FP inh, eIF4H inh)
O=C(c1ccc([N+](=O)[O-])cc1)N1CCc2ccccc2C1	PABP FP inh active, eIF4H inh 4.6
CCc1ccc(N(CC(=O)N2CCOCC2)S(C)(=O)=O)cc1	none
COc1ccccc1NC(=O)c1ccc(CN2CCOCC2)cc1	SKN-1 block 36
Nc1cc(C(=O)O)c(N)c2c1C(=O)c1ccccc1C2=O	PABP FP inh inconclusive, eIF4H inh inconclusive, SKN-1 block 43
CCc1nc2c(OCc3ccc(Cl)cc3Cl)cccn2c1N(C)C(=O)c1ccccc1F	none (no result: PABP FP inh, eIF4H inh)
Cc1ccc(NC(=O)CN2C(=O)N/C(=C/c3ccco3)C2=O)cc1	PABP FP inh active, eIF4H inh 89.7
COc1ccc2c(COC(=O)CC3Sc4ccccc4NC3=O)cc(=O)oc2c1 (stereo unspecified)	none
CC(C)CC(=O)NC(=S)NNC(=O)c1ccc([N+](=O)[O-])cc1	none
CC1CCCC(C)N1CCOc1cc(N)ccc1C#N (stereo unspecified)	none (no result: PABP FP inh, eIF4H inh)
CC(C)n1nc(C(=O)Oc2cccc(Cl)c2Cl)c2ccccc2c1=O	PABP FP inh active, eIF4H inh 3.7
CC(=O)N1CCc2c(sc(NC(=O)c3ccc([N+](=O)[O-])o3)c2C(N)=O)C1	none (no result: PABP FP inh, eIF4H inh)
CCn1c(NC(=O)Nc2cccc(C)c2C)cc2sccc21	PABP FP inh active, eIF4H inh 86.7
O=C(/C=C/[C@H]1O[C@@H](n2ccc(=O)[nH]c2=O)[C@H](O)[C@@H]1O)NC(c1ccccc1)c1ccccc1	none (no result: PABP FP inh, eIF4H inh)
COc1cccc(CN(C)C(=O)c2ccc(S(=O)(=O)Nc3ccccc3C)cc2)c1OC	none (no result: PABP FP inh, eIF4H inh)
O=C(/C=C/c1ccc([N+](=O)[O-])cc1)/C=C/c1ccco1	PABP FP inh active, eIF4H inh 61
